According to article PMC4478078 (Biochemistry, 2015):
Changes are numbered by the printed parent chain.

Legend:
HO2core = target: T1, HO2core (Homo sapiens, UniProt P30519); test: Fe^3+-heme on rate, anaerobic stopped flow, HO2core; type: binding
T1 sequence (P30519 1-248): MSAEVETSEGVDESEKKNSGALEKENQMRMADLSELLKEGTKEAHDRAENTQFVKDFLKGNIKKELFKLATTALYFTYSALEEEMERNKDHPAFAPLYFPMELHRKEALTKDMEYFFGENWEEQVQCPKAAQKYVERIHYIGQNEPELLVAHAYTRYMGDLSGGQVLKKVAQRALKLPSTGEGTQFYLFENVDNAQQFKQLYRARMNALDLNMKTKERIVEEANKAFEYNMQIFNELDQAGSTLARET
Procedure, shortened: (§1)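 Apoprotein at various concentrations was mixed with Fe3+-heme in 50 mM Tris pH 8.0, 50 mM KCl by stopped-flow inside an anaerobic chamber, 1 cm path, 20 °C, 406 nm. Each kobs is the mean of 5–7 traces fit to a single exponential. Eq 1 fit of kobs versus apoprotein concentration gave k2/k1 and kcoord, with k′heme ≈ kcoord/(k2/k1). Kd is the myoglobin-assay off rate divided by k′heme.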

HO2tail^R [1] = test: Fe^3+-heme off rate, apo-H64Y/V68F-myoglobin assay, HO2tail^R; type: binding, human; details: double-exponential, 20 °C
Procedure, shortened: (§2)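 Disulfide-reduced (TCEP) heme-loaded protein, freed of unbound heme, at 2 μM was mixed with 20 μM apo-H64Y/V68F-myoglobin in 50 mM Tris pH 8.0, 50 mM KCl. Apomyoglobin was prepared by methyl ethyl ketone extraction, dialysed against Tris pH 7.4 with 150 mM KCl, and quantified at 280 nm. Spectra were recorded over time at 20 °C, following the absorbance rise at 600 from heme scavenging.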

HO2tail(C282A)^R [2] = target: T2, HO2tail(C282A)^R (Homo sapiens, UniProt P30519, C282A); test: Fe^3+-heme on rate, anaerobic stopped flow, HO2tail; type: binding
T2 sequence (P30519 213-288 C282A): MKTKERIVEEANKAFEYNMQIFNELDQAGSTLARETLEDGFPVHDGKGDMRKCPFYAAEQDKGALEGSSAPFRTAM
Procedure, shortened: as §1

[3] = target: T3, HO2tail(C265A)^R (human HO2 residues 213–288, disulfide-reduced) (Homo sapiens, UniProt P30519, C265A); test: Fe^3+-heme difference titration with HO2tail; type: binding; details: read-out: Kd (titrations); 6 μM HO2tail(C265A)^R; 50 mM Tris pH 8.0, 50 mM KCl, 20 °C, anaerobic
T3 sequence (P30519 213-288 C265A): T2 sequence (P30519 213-288 C282A) with C53A, A70C

HO2tail(C265A/C282A)^R = test: Heme binding to HO2tail; design: species or system human; details: data not shown
HO2tail(C265A)^R [4] = test: Fe^3+-heme off rate, apo-H64Y/V68F-myoglobin assay, HO2tail; type: binding, human; details: 2 μM heme-bound protein, 20 μM apo-H64Y/V68F-myoglobin, 20 °C
Procedure, shortened: as §2

[5] = test system: HRI (heme-regulated eukaryotic initiation factor 2α kinase); details: cited from earlier work
HO2sol^R [6] = target: T4, HO2sol^R (Homo sapiens, UniProt P30519); test: Pyridine hemochrome assay of bound heme, HO2sol^R; type: binding; details: after 5-fold excess Fe^3+-heme and removal of unbound heme
T4 sequence (P30519 1-288): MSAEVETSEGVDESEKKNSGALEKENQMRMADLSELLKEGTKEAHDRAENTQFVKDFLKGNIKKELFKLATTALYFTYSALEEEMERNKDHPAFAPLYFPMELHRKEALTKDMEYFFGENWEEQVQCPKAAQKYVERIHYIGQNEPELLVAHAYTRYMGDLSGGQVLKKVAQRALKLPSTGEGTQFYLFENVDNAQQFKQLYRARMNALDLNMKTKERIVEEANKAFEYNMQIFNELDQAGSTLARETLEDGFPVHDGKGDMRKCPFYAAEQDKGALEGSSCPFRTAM
Procedure, shortened: (§3)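 Protein was reduced with a 25-fold molar excess of TCEP for 1 h anaerobically, desalted into anaerobic 50 mM Tris pH 8.0, 50 mM KCl, then incubated 1 h with excess Fe3+-heme (5-fold molar excess in the general method). The heme stock contained 15% DMSO and 0.1 M NaOH, was filtered and quantified at 385 nm. Unbound heme was removed on a desalting column. Bound heme was measured by pyridine hemochrome (Δε556 28.32 mM−1 cm−1).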

HO2tail(C282A)^R [7] = target: T2, HO2tail(C282A)^R; test: Pyridine hemochrome assay of bound heme, HO2tail; type: binding; details: after excess Fe^3+-heme and removal of unbound heme
Procedure, shortened: as §3

[8] = test system: HO2sol^R (human HO2 residues 1–288, disulfide-reduced); test: Fe^3+-heme off rate, apo-H64Y/V68F-myoglobin assay, HO2sol^R; type: binding; details: double-exponential, 20 °C
Procedure, shortened: as §2

HO2 tail at Cys265 = test: Calculated dissociation equilibrium constant, HO2 tail at Cys265; type: binding, human
[9] = target: T5, HO2core (human HO2 residues 1–248) (Homo sapiens, UniProt P30519); test: Fe^3+-heme difference titration with HO2core; type: binding; details: read-out: Kd (titrations); 2 μM HO2core; 50 mM Tris pH 8.0, 50 mM KCl, 20 °C, anaerobic; quadratic fit
T5 sequence (P30519 1-248): T1 sequence (P30519 1-248)

HO2tail(C282A)^R [10] = target: T2, HO2tail(C282A)^R; test: Fe^3+-heme off rate, apo-H64Y/V68F-myoglobin assay, HO2tail; type: binding; details: 2 μM heme-bound protein, 20 μM apo-H64Y/V68F-myoglobin, 20 °C
Procedure, shortened: as §2

HO2sol^R [11] = target: T4, HO2sol^R; test: Fe^3+-heme on rate, anaerobic stopped flow, HO2sol^R; details: 406 nm, 20 °C, per observable binding site (two per monomer)
Procedure, shortened: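 TCEP-reduced apoprotein at various concentrations was mixed with Fe3+-heme in anaerobic 50 mM Tris pH 8.0, 50 mM KCl by stopped-flow within an anaerobic chamber at 20 °C, monitored at 406 nm. Each kobs is an average of 5–7 traces fit to a single exponential. kobs was plotted against the concentration of observable binding sites and fit to eq 1; k′heme ≈ kcoord/(k2/k1).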

HO2tail^R [12] = test: Pyridine hemochrome assay of bound heme, HO2tail^R; type: binding, human; details: after 5-fold excess Fe^3+-heme and removal of unbound heme
Procedure, shortened: as §3

HO2tail(C265A)^R [13] = test: Pyridine hemochrome assay of bound heme, HO2tail; type: binding, human; details: after excess Fe^3+-heme and removal of unbound heme
Procedure, shortened: as §3

[14] = target: T6, HO2tail(C282A)^R (human HO2 residues 213–288, disulfide-reduced) (Homo sapiens, UniProt P30519, C282A); test: Fe^3+-heme difference titration with HO2tail; type: binding; details: read-out: Kd (titrations); 10 μM HO2tail(C282A)^R; 50 mM Tris pH 8.0, 50 mM KCl, 20 °C, anaerobic
T6 sequence (P30519 213-288 C282A): T2 sequence (P30519 213-288 C282A)

[15] = fit of eq 1 to kobs vs apoprotein concentration
[16] = read-out: Kd (k-heme/k′heme), calculated from off and on rates

C=CC1=C(C)c2cc3[n-]c(cc4[n-]c(cc5nc(cc1n2)C(C)=C5C=C)c(C)c4CCC(=O)O)c(CCC(=O)O)c3C.[Fe+2] [Fe^3+-heme]
k′heme (apparent second-order rate constant, kcoord/(k2/k1)) (HO2core; 406 nm, 20 °C, anaerobic): 6.4e+06 M⁻¹ s⁻¹
k2/k1 (HO2core; [15]): 14.1 ± 0.3 µM
kcoord (HO2core; [15]): 91 ± 1 s⁻¹
Kd (HO2core; [16]): 0.2 nM
k-heme (off rate), fast phase (HO2tail^R [1]; fast phase, assigned to Cys282): 0.0086 ± 0.003 s⁻¹
k-heme (off rate), slow phase (HO2tail^R [1]; slow phase, assigned to Cys265): 0.0023 ± 0.0004 s⁻¹
k′heme (apparent second-order rate constant, kcoord/(k2/k1)) (HO2tail(C282A)^R [2]; 406 nm, 20 °C, anaerobic): 7.6e+06 M⁻¹ s⁻¹
k2/k1 (HO2tail(C282A)^R [2]; [15]): 14 ± 4 µM
kcoord (HO2tail(C282A)^R [2]; [15]): 110 ± 10 s⁻¹
Kd (HO2tail(C282A)^R [2]; [16]): 0.3 nM
Kd [3]: 900 ± 300 nM
Fe^3+-heme binding (in words) (HO2tail(C265A/C282A)^R): did not bind
k-heme (off rate) (HO2tail(C265A)^R [4]): 0.0055 ± 0.0005 s⁻¹
off rate [5]: 0.0015 s⁻¹
hemes bound per monomer of protein (HO2sol^R [6]): 2.1 ± 0.1 hemes per monomer of protein
heme bound per monomer of protein (HO2tail(C282A)^R [7]): 0.8 ± 0.2 heme per monomer of protein
k-heme (off rate), fast phase ([8]; fast phase, assigned to Cys265): 0.0031 ± 0.0002 s⁻¹
k-heme (off rate), slow phase ([8]; slow phase, assigned to His45 at the core): 0.00054 ± 0.00006 s⁻¹
difference in binding affinity between the sites (core His45 vs tail Cys265) (HO2 tail at Cys265; Fe^3+-heme difference titrations): ~ 6 fold
difference in binding affinity between the sites (core His45 vs tail Cys265) (HO2 tail at Cys265; kinetic experiments): 2–5 fold
Kd [9]: 14 ± 4 nM
k-heme (off rate) (HO2tail(C282A)^R [10]): 0.0023 ± 0.0001 s⁻¹
k′heme (apparent second-order rate constant, kcoord/(k2/k1)) (HO2sol^R [11]): 6.9e+06 M⁻¹ s⁻¹
hemes bound per monomer of protein (HO2tail^R [12]): 1.4 ± 0.3 hemes per monomer of protein
heme bound per monomer of protein (HO2tail(C265A)^R [13]): 0.74 ± 0.03 heme per monomer of protein
Kd [14]: 90 ± 30 nM
